Laboratory results from ChEMBL document CHEMBL1137712, “Antidyslipidemic and antioxidative activities of 8-hydroxyquinoline derived novel keto-enamine Schiffs bases” (Eur J Med Chem, 2009).
Calls of active or inactive are those of the source. The rule behind the calls is not given here.

Experiments:
Rattus norvegicus [1] = assay: Antidyslipidemic activity against triton-induced hyperlipidemia in Charles Foster rat assessed as reduction in phospholipid level at 100 mg/kg, po after 18 hrs by spectrophotometry relative to control; assay type: functional; parameters: scale not given: the % may be the effect or the level left
Procedure, shortened: (§1)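 Male adult Charles Foster rats (200–225 g), six per group. Triton WR-1339 400 mg/kg ip with simultaneous oral dosing at 100 mg/kg in 0.2% w/v gum acacia suspension; diet withdrawn; vehicle controls. At 18 h, thiopentone anaesthesia, retro-orbital blood into EDTA, plasma diluted 1:3 in saline; Tc, Tg, Pl by standard enzymatic kits; Student's t-test versus triton group, P<0.05.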

[2] = Antioxidant activity assessed as inhibition microsomal lipid peroxidation at 200 ug/ml by thiobarbituric acid test; assay type: functional; parameters: scale not given: the % may be the effect or the level left; conditions: Microsome
Rattus norvegicus [3] = assay: Antidyslipidemic activity in Charles Foster rat hyperlipidemia model assessed as suppression of triton-induced post heparin lipolytic activity at 100 mg/kg, po after 18 hrs by spectrophotometry relative to control; assay type: functional
Procedure, shortened: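 Post-heparin lipolytic activity in plasma of male Charles Foster rats given triton WR-1339 400 mg/kg ip plus oral dose 100 mg/kg in gum acacia, six per group, sampled at 18 h; assayed spectrophotometrically per Wing and Robinson, expressed as nmol free fatty acid formed/h/ml plasma; triton group compared with control, treated with triton group.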

Rattus norvegicus [4] = assay: Antidyslipidemic activity against triton-induced hyperlipidemia in Charles Foster rat assessed as reduction in total cholesterol level at 100 mg/kg, po after 18 hrs by spectrophotometry relative to control; assay type: functional; parameters: scale not given: the % may be the effect or the level left; procedure, shortened: as §1
Rattus norvegicus [5] = assay: Antidyslipidemic activity against triton-induced hyperlipidemia in Charles Foster rat assessed as reduction in triglyceride level at 100 mg/kg, po after 18 hrs by spectrophotometry relative to control; assay type: functional; parameters: scale not given: the % may be the effect or the level left; procedure, shortened: as §1
[6] = Antioxidant activity assessed as inhibition non-enzymatic reactants generated hydroxyl radical production at 200 ug/ml by spectrophotometry; assay type: functional; parameters: scale not given: the % may be the effect or the level left
Procedure, shortened: (§2)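 Hydroxyl radicals generated non-enzymically from deoxyribose 2.8 mM, FeSO4 2 mM, sodium ascorbate 2.0 mM and H2O2 2.8 mM in 50 mM KH2PO4 pH 7.4, with or without compound, 37 °C for 90 min; MDA measured spectrophotometrically by thiobarbituric acid method, with reference samples and reagent blanks; mannitol reference.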

[7] = Antioxidant activity assessed as inhibition of xanthine-xanthine oxidase generated superoxide anion radical production at 200 ug/ml by spectrophotometry; assay type: functional; parameters: scale not given: the % may be the effect or the level left
Procedure, shortened: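 Superoxide generated by xanthine, xanthine oxidase 0.04 U and nitroblue tetrazolium in 100 mM phosphate buffer pH 8.2, with or without compound sonicated in buffer; 37 °C for 30 min, stopped with glacial acetic acid; formazan read at 560 nm, percent inhibition from absorption coefficient 7.2 × 10³ M/cm; allopurinol reference.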

[8] = Antioxidant activity assessed as inhibition non-enzymatic reactants generated hydroxyl radical production at 100 ug/ml by spectrophotometry; assay type: functional; parameters: scale not given: the % may be the effect or the level left; procedure, shortened: as §2
[9] = Antioxidant activity assessed as inhibition of xanthine-xanthine oxidase generated superoxide anion radical production at 20 ug/ml by spectrophotometry; assay type: functional; parameters: scale not given: the % may be the effect or the level left
Procedure, shortened: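 Superoxide generated enzymatically with xanthine, xanthine oxidase (0.04 U) and nitroblue tetrazolium in 100 mM phosphate buffer, pH 8.2, with or without test sample. Samples sonicated in phosphate buffer before use. Incubated 30 min at 37 °C, then stopped with glacial acetic acid. Formazan read at 560 nm. Percent inhibition calculated using formazan absorption coefficient 7.2 × 10³ M/cm.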

[10] = Antioxidant activity assessed as inhibition microsomal lipid peroxidation at 100 ug/ml by thiobarbituric acid test; assay type: functional; parameters: scale not given: the % may be the effect or the level left; conditions: Microsome
[11] = Cytotoxicity against primary osteoblast cells; assay type: cell-based
Vero = assay: Cytotoxicity against african green monkey Vero cells; assay type: cell-based; conditions: chlorocebus sabaeus

`Cc1ccc(N/C=C2/C=C(C=O)c3cccnc3C2=O)cc1` gave an Activity (Rattus norvegicus [1]) of 18%, an Activity [2] of 41% and an Activity (Rattus norvegicus [3]) of 5%. The Activity (Rattus norvegicus [4]) was 23%, the Activity (Rattus norvegicus [5]) was 25% and the Activity [6] was 36%. It also gave an Activity [7] of 44%.
In the case of `CC(C)N/C=C1/C=C(C=O)c2cccnc2C1=O`, the Activity (Rattus norvegicus [1]) is reported as “Active”, the Activity [2] is reported as 35% and the Activity (Rattus norvegicus [3]) is reported as 5%. For the same compound, the Activity (Rattus norvegicus [4]) was “Active”, the Activity (Rattus norvegicus [5]) was “Active” and the Activity [6] was 38%. The Activity [7] was 47%.
In the case of `Cc1ccc(C)c(OCCCC(C)(C)C(=O)O)c1` [GEMFIBROZIL], the Activity (Rattus norvegicus [1]) is reported as 34%, the Activity (Rattus norvegicus [3]) is reported as 27% and the Activity (Rattus norvegicus [4]) is reported as 36%. The Activity (Rattus norvegicus [5]) was 38%.
For `O=CC1=C/C(=C/NCCN2CCOCC2)C(=O)c2ncccc21`, the Activity (Rattus norvegicus [1]) was “Active”, the Activity [2] was “inactive” and the Activity (Rattus norvegicus [3]) was 5%. The Activity (Rattus norvegicus [4]) was “Active”, the Activity (Rattus norvegicus [5]) was “Active” and the Activity [6] was “inactive”. For the same compound, the Activity [7] was “inactive”.
For `O=CC1=C/C(=C/NCCCN2CCOCC2)C(=O)c2ncccc21`, the Activity (Rattus norvegicus [1]) was “Active”, the Activity [2] was “inactive” and the Activity (Rattus norvegicus [3]) was 5%. For the same compound, the Activity (Rattus norvegicus [4]) was “Active”, the Activity (Rattus norvegicus [5]) was “Active” and the Activity [6] was “inactive”. For the same compound, the Activity [7] was “inactive”.
`OC[C@@H](O)[C@@H](O)[C@H](O)[C@H](O)CO` showed an Activity [8] of 50%.
With `CCN/C=C1/C=C(C=O)c2cccnc2C1=O` the Activity (Rattus norvegicus [1]) was “Active”, the Activity [2] was “Active” and the Activity (Rattus norvegicus [3]) was 5%. For the same compound, the Activity (Rattus norvegicus [4]) was “Active”, the Activity (Rattus norvegicus [5]) was “Active” and the Activity [6] was “Active”. For the same compound, the Activity [7] was “Active”.
`Oc1ncnc2[nH]ncc12` showed an Activity [9] of 84%.
With `Cc1c(C)c2c(c(C)c1O)CC[C@@](C)(CCC[C@H](C)CCC[C@H](C)CCCC(C)C)O2` the Activity [10] was 47%.
For `O=CC1=C/C(=C/NCc2ccccc2)C(=O)c2ncccc21`, the Activity [2] was “Active”, the Activity (Rattus norvegicus [3]) was 5% and the Activity [6] was “Active”. For the same compound, the Activity [7] was “Active”.
With `CN/C=C1/C=C(C=O)c2cccnc2C1=O` the Activity [11] was “Non-toxic”, the Activity (Rattus norvegicus [1]) was 25% and the Activity [2] was “Active”. For the same compound, the Activity (Rattus norvegicus [3]) was 5%, the Activity (Rattus norvegicus [4]) was 26% and the Activity (Rattus norvegicus [5]) was 24%. For the same compound, the Activity [6] was “Active”, the Activity [7] was “Active” and the Activity (Vero) was “Non-toxic”.
In the case of `CC(C)CCCCN/C=C1/C=C(C=O)c2cccnc2C1=O`, the Activity (Rattus norvegicus [1]) is reported as “Active”, the Activity [2] is reported as “inactive” and the Activity (Rattus norvegicus [3]) is reported as 5%. The Activity (Rattus norvegicus [4]) was “Active”, the Activity (Rattus norvegicus [5]) was “Active” and the Activity [6] was “inactive”. For the same compound, the Activity [7] was “inactive”.
In the case of `CC(C)(C)N/C=C1/C=C(C=O)c2cccnc2C1=O`, the Activity (Rattus norvegicus [1]) is reported as “Active”, the Activity [2] is reported as “Active” and the Activity (Rattus norvegicus [3]) is reported as 5%. For the same compound, the Activity (Rattus norvegicus [4]) was “Active”, the Activity (Rattus norvegicus [5]) was “Active” and the Activity [6] was “Active”. The Activity [7] was “Active”.
